According to ChEMBL document CHEMBL4715796, “Discovery of Chromane Containing Hepatitis C Virus (HCV) NS5A Inhibitors with Improved Potency against Resistance-Associated Variants” (J Med Chem, 2016):

Test: Cytotoxicity against human HuH7 cells assessed as reduction in cell viability measured after 72 hrs by Hoechst/Alexa fluor 488 staining based Edu plus cell counting analysis
Design: species or system Huh-7
Outline: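 Huh7 cells were seeded at 1,200 per well and treated with a 20-point twofold compound dilution series for 72 h, with EdU added for the last 18-20 h. Cells were then fixed and permeabilized, nuclei stained with Hoechst, and EdU labelled with Alexa Fluor 488 by click reaction. Plates were scanned with 405 nm (420-500 nm) and 488 nm (500-530 nm) detection, giving CC50.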

COC(=O)N[C@H](C(=O)N1CCC[C@H]1c1ncc(-c2cc(F)c3c(c2)OC(c2ccc4c(c2)OCCC4)n2c-3cc3cc(-c4cnc([C@@H]5CCCN5C(=O)[C@@H](NC(=O)OC)C(C)C)[nH]4)ccc32)[nH]1)C(C)C (stereo partly specified)
CC50 at 72 h: > 50 µM
